# Measurements as given in ChEMBL document CHEMBL4673212, “Investigation of synergistic antimicrobial effects of the drug combinations of meropenem and 1,2-benzisoselenazol-3(2H)-one derivatives on carbapenem-resistant Enterobacteriaceae producing NDM-1” (Eur J Med Chem, 2018).
# Assays:
# [1] = target: Metallo-beta-lactamase type 2 (Klebsiella pneumoniae) (UniProt C7C422); experiment: Binding affinity to wild type N-terminal His6-tagged Klebsiella pneumoniae NDM-1 expressed in Escherichia coli BL21 assessed as formation of compound-intact protein complex by measuring molecular weight measured after 20 mins by ESI-MS analysis
# Sequence of Metallo-beta-lactamase type 2 (Klebsiella pneumoniae) (C7C422 whole entry, the tested form may be a part): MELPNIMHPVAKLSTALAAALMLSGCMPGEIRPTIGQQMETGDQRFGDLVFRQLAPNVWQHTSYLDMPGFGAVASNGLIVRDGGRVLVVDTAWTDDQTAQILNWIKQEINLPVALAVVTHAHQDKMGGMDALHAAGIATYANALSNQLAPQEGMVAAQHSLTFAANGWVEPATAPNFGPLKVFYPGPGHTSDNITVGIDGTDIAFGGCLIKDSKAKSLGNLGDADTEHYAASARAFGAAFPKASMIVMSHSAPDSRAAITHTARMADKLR
# How it was run: (§1)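 NDM-1 (20 µM) incubated 20 min with equimolar compound in 20 mM ammonium acetate. Native sample infused by nano-ESI with spray held ~20 min at 150 V. For the denatured sample, an equal volume of acetonitrile with 0.5% formic acid was added before syringe-pump loading at 5 µL/min. Complex formation was read from mass.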
# [2] = Toxicity in Galleria mellonella wax moth larve assessed as mortality at 2 mg/kg cotreated with 2 mg/kg meropenem relative to control; type: organism-based; conditions: in vivo, read-out: Activity
# How it was run: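 G. mellonella larvae (250–300 mg, n=10) infected in the hemocoel at the last left proleg with E. cloacae EL10 at 2.5 × 10^5 CFU/larva in PBS. Treatment was injected at the next left proleg 1 h from inoculation: vehicle, single agents at 10 mg/kg, or combinations at 2+2 or 10+10 mg/kg. Larvae were held at 37 °C and scored every 12 h for 48 h (no response to stimuli = dead). Log-rank test. Three independent experiments.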
# [3] = target: Metallo-beta-lactamase type 2 (Klebsiella pneumoniae) (UniProt C7C422); experiment: Binding affinity to denatured N-terminal His6-tagged Klebsiella pneumoniae NDM-1 expressed in Escherichia coli BL21 assessed as formation of compound-intact protein complex by measuring molecular weight measured after 20 mins by ESI-MS analysis; how it was run: as §1
# [4] = Toxicity in Galleria mellonella wax moth larve assessed as mortality at 10 mg/kg relative to control; type: organism-based; conditions: in vivo, read-out: Activity
# [5] = target: Metallo-beta-lactamase type 2 (Klebsiella pneumoniae) (UniProt C7C422); experiment: Inhibition of wild type N-terminal His6-tagged Klebsiella pneumoniae NDM-1 expressed in Escherichia coli BL21 assessed as inactivation constant using nitrocefin as substrate measured after 30 mins
# How it was run: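 1 nM purified His6-NDM-1 was mixed with varying compound concentrations in 50 mM phosphate buffer ± 50 µM ZnSO4 with BSA. Nitrocefin was added at 7× Km and velocity read at 482 nm, in triplicate. ln(% residual activity) versus incubation time gave kobs, which was fitted hyperbolically against concentration for KI and kinact.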
smiles,measurement,setting,value
CC(C)(C)OC(=O)NCCn1[se]c2ccccc2c1=O,Activity,[1],26300 Da
same,mortality,[2],100%
same,Activity,[3],26200 Da
same,mortality,[4],100%
same,Kinact,[5],0.068 min⁻¹
